Measurements: publication PMC2225614 (The Journal of General Physiology, 2001)

Key:
[1] = target: T1, CHM35 (RETα with Q417 substituted with a histidine) (Bos taurus, UniProt Q00194, Q417H); assay: Genistein inhibition of closed chimeric channel CHM35; assay type: biochemical, bovine/rat; settings: closed channels
T1 sequence (Q00194 1-690 Q417H): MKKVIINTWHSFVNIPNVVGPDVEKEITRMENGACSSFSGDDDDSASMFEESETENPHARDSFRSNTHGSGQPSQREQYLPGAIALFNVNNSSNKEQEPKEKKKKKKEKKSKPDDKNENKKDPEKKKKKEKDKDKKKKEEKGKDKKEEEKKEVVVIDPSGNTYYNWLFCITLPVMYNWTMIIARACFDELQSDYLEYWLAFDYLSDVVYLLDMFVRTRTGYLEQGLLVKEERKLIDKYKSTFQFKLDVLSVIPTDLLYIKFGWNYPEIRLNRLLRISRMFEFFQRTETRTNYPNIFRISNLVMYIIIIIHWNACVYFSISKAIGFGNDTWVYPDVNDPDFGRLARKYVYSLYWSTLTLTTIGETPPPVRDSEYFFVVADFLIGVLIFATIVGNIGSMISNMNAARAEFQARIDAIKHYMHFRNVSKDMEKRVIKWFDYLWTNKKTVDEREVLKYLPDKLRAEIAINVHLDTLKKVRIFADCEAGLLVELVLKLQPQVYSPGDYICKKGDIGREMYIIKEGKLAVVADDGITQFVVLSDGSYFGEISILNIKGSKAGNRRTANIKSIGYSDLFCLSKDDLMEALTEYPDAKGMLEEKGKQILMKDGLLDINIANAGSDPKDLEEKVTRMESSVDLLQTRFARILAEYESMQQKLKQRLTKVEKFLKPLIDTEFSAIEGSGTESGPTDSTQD
In short: (§1)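 Chimeric RETα/OLFα channels were expressed in Xenopus oocytes (50 nl of 50 ng/μl RNA, 2–7 d), and the vitelline membrane was removed. Inside-out patches were bathed in symmetrical 115 mM NaCl, 5 mM EGTA, 1 mM EDTA, 5 mM HEPES, pH 7.5, held at −75 mV. Test compound was preapplied 1 min to closed channels, then saturating 2 mM cGMP; residual current normalized to Imax.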

[2] = tested on: CHM 19 (RETα with the OLFα pore); assay: Genistein inhibition of closed chimeric channel CHM 19; assay type: biochemical, bovine/rat; settings: closed channels
In short: as §1

## O=c1c(-c2ccc(O)cc2)coc2cc(O)cc(O)c12 [genistein]
[1]
  genistein inhibition: did not reduce genistein inhibition
[2]
  effect of domain exchange on genistein inhibition: did not alter genistein inhibition
